Laboratory results taken from ChEMBL document CHEMBL1828516, “Discovery of novel alkylated (bis)urea and (bis)thiourea polyamine analogues with potent antimalarial activities” (J Med Chem, 2011).
The source made the active and inactive calls. The rule behind the calls is not given here.

Assays:
Plasmodium falciparum [1] = assay: Antimalarial activity against drug-sensitive Plasmodium falciparum 3D7 infected in human erythrocytes after 96 hrs by SYBR Green I-based fluorescence assay; type: functional, organism-based; conditions: 3D7, 96 h
Procedure, shortened: (§1)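 Ring-stage cultures synchronized with 10% D-sorbitol, grown in O+ human erythrocytes in RPMI-1640 with HEPES, hypoxanthine, glucose, gentamycin and Albumax II under 5% CO2/5% O2/90% N2 at 37°C. Compounds in DMSO (<0.013%), serially diluted, added at 1% parasitemia, 2% hematocrit. Static 96 h incubation, then SYBR Green I lysis buffer for 1 h in dark. Fluorescence at ex 485/em 538 nm.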

Plasmodium falciparum [2] = assay: Antimalarial activity against […] Plasmodium falciparum HB3 infected in human erythrocytes after 96 hrs by SYBR Green I-based fluorescence assay; type: functional, organism-based; conditions: HB3, 96 h; procedure, shortened: as §1
Plasmodium falciparum [3] = assay: Antimalarial activity against Plasmodium falciparum assessed as reduction in >2N schizont stage parasites at 2 times IC50 after 72 hrs by FITC-SYBR Green I-based flow cytometry; type: functional, organism-based
HepG2 = assay: Cytotoxicity against human HepG2 cells after 48 hrs by lactate dehydrogenase assay; type: cell-based; conditions: hepg2, 48 h
Procedure, shortened: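 HepG2 cells in DMEM with 10% heat-inactivated FBS, 37°C, 5% CO2. Cells pelleted at 250xg, supernatant LDH activity read colorimetrically as NADH at 450 nm after 30 min at room temperature. Duplicate, at least two biological repeats, mean ± S.E.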

Plasmodium falciparum [4] = assay: Antimalarial activity against Plasmodium falciparum assessed as inhibition of DNA replication at 2 times IC50 after 72 hrs by FITC-SYBR Green I-based flow cytometry; type: functional, organism-based
Plasmodium falciparum [5] = assay: Resistance ratio of IC50 for Plasmodium falciparum W2 to IC50 for Plasmodium falciparum 3D7; type: functional
Procedure, shortened: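 Ratio of W2 IC50 to 3D7 IC50, both from the 96 h SYBR Green I fluorescence assay.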

Plasmodium falciparum [6] = assay: Antimalarial activity against antifolate-resistant Plasmodium falciparum W2 infected in human erythrocytes after 96 hrs by SYBR Green I-based fluorescence assay; type: functional, organism-based; conditions: W2, 96 h; procedure, shortened: as §1
Plasmodium falciparum [7] = assay: Antimalarial activity against Plasmodium falciparum assessed as increase in 1N ring or trophozoite stage parasites at 2 times IC50 after 72 hrs by FITC-SYBR Green I-based flow cytometry; type: functional, organism-based
[8] = Selectivity index, ratio of GI50 for human HepG2 cells to IC50 for Plasmodium falciparum 3D7; type: functional
Plasmodium falciparum [9] = assay: Antimalarial activity against Plasmodium falciparum assessed as reduction in 2N schizont stage parasites at 2 times IC50 after 72 hrs by FITC-SYBR Green I-based flow cytometry; type: functional, organism-based
Plasmodium falciparum [10] = assay: Antimalarial activity against Plasmodium falciparum 3D7 infected in human erythrocytes assessed as decrease in parasitemia at 2 times IC50 after 72 hrs by giemsa staining method; type: functional, organism-based
Procedure, shortened: (§2)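 P. falciparum 3D7 in O+ human erythrocytes, treated at 2xIC50 for 72 h. Parasitemia scored microscopically on Giemsa-stained smears, counting 100 parasites per slide 10x, alongside SYBR Green I DNA quantitation. Parasitemia compared at 0 h and 72 h. Three independent experiments in triplicate, mean ± S.E.; Student t-test, P<0.05.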

Plasmodium falciparum [11] = assay: Antimalarial activity against Plasmodium falciparum assessed as inhibition of nuclear division measuring 2N schizont stage parasites at 2 times IC50 after 72 hrs by FITC-SYBR Green I-based flow cytometry (reference value: 38 %); type: functional; parameters: scale not given: the % may be the effect or the level left
Plasmodium falciparum [12] = assay: Antimalarial activity against Plasmodium falciparum assessed as inhibition of nuclear division measuring 1N ring or trophozoite stage parasites at 2 times IC50 after 72 hrs by FITC-SYBR Green I-based flow cytometry (reference value: 28 %); type: functional; parameters: scale not given: the % may be the effect or the level left
Plasmodium falciparum [13] = assay: Antimalarial activity against Plasmodium falciparum assessed as inhibition of nuclear division measuring >2N schizont stage parasites at 2 times IC50 after 72 hrs by FITC-SYBR Green I-based flow cytometry (reference value: 34 %); type: functional; parameters: scale not given: the % may be the effect or the level left
Plasmodium falciparum [14] = assay: Antimalarial activity against Plasmodium falciparum 3D7 infected in human erythrocytes assessed as decrease in parasitemia at 2 times IC50 up to 72 hrs by SYBR Green I-based fluorescence assay in the presence of putrescine; type: functional, organism-based
Procedure, shortened: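 Early-ring 3D7 cultures treated at 2xIC50 with 1 mM putrescine added after 24 h or 48 h, then incubated a further 24 or 48 h. Parasitemia followed over 72 h by SYBR Green I lysis fluorescence, as in the MSF assay. At least three biological repeats in duplicate, mean ± S.E.; two-way ANOVA, P<0.05.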

Trypanosoma brucei = assay: Antitrypanosomal activity against Trypanosoma brucei; type: functional, organism-based
Plasmodium falciparum [15] = assay: Cytostatic activity against Plasmodium falciparum 3D7 infected in human erythrocytes at 2 times IC50 after 72 hrs by giemsa staining method; type: functional, organism-based; procedure, shortened: as §2

Compound	IC50 (Plasmodium falciparum [1])	IC50 (Plasmodium falciparum [2])	Activity (Plasmodium falciparum [3])	GI50 (HepG2)	DNA replication inhibition (active/inactive) (Plasmodium falciparum [4])	IC50 (Plasmodium falciparum [6])	Activity (Plasmodium falciparum [7])	Activity (Plasmodium falciparum [9])	Activity (Plasmodium falciparum [10])	other results
S=C(NCCCNCCCCCCNCCCNC(=S)NCCC(c1ccccc1)c1ccccc1)NCCC(c1ccccc1)c1ccccc1	310 nM	–	–	–	–	–	–	–	–	–
O=C(NCCCNCCCNCCCNC(=O)NCCC(c1ccccc1)c1ccccc1)NCCC(c1ccccc1)c1ccccc1	653 nM	–	–	–	–	–	–	–	–	–
S=C(NCCCNCCCCNCCCNC(=S)NC(c1ccccc1)c1ccccc1)NC(c1ccccc1)c1ccccc1	433 nM	317 nM	–	–	–	–	–	–	–	–
CCNC(=O)NCCCNCCCCCCNCCCNC(=O)NCC	> 15000 nM	–	–	–	–	–	–	–	–	–
Cl.Cl.O=C(NCCCNCCCCCCCNCCCNC(=O)NCC(c1ccccc1)c1ccccc1)NCC(c1ccccc1)c1ccccc1	100 nM	–	Active	33.8 µM	Active	140 nM	Active	Active	Active	Ratio IC50 (Plasmodium falciparum [5]): 1.4; Selectivity Index [8]: 338
Cl.Cl.S=C(NCCCNCCCCCCNCCCNC(=S)NC(c1ccccc1)c1ccccc1)NC(c1ccccc1)c1ccccc1	211 nM	–	Active	> 200 µM	Active	256 nM	Active	Active	Active	Ratio IC50 (Plasmodium falciparum [5]): 1.2; Selectivity Index [8]: >500
S=C(NCCCNCCCCNCCCNC(=S)NCC(c1ccccc1)c1ccccc1)NCC(c1ccccc1)c1ccccc1	329 nM	170 nM	Active	18.9 µM	Active	200 nM	Active	Active	Active	–
CC(=N)NCCCNCCCNCCCNC(C)=N	147000 nM	110000 nM	–	–	–	–	–	–	–	–
S=C(NCCCNCCCCCCNCCCNC(=S)NCC(c1ccccc1)c1ccccc1)NCC(c1ccccc1)c1ccccc1	436 nM	–	–	–	–	–	–	–	–	–
S=C(NCCCNCCCCNCCCNC(=S)NCCC(c1ccccc1)c1ccccc1)NCCC(c1ccccc1)c1ccccc1	528 nM	1030 nM	–	–	–	–	–	–	–	–
CCCNC(=O)NCCCNCCCCCCNCCCNC(=O)NCCC	14100 nM	–	–	–	–	–	–	–	–	–
Cl.Cl.O=C(NCCCNCCCCCCCNCCCNC(=O)NC(c1ccccc1)c1ccccc1)NC(c1ccccc1)c1ccccc1	131 nM	–	Active	> 200 µM	Active	221 nM	Active	Active	Active	Ratio IC50 (Plasmodium falciparum [5]): 1.7; Selectivity Index [8]: >1500
Cl.Cl.O=C(NCCCNCCCCCCCNCCCNC(=O)NCCC(c1ccccc1)c1ccccc1)NCCC(c1ccccc1)c1ccccc1	144 nM	200 nM	Active	23.9 µM	Active	163 nM	Active	Active	Active	Ratio IC50 (Plasmodium falciparum [5]): 1.13; Selectivity Index [8]: 166
CC(=N)NCCCNCCCCCCCNCCCNC(C)=N	–	70300 nM	–	–	–	–	–	–	–	–
O=C(NCCCNCCCCCCNCCCNC(=O)NCc1ccccc1)NCc1ccccc1	339 nM	–	–	–	–	–	–	–	–	–
CCNC(=S)NCCCNCCCCCCNCCCNC(=S)NCC	1350 nM	–	–	–	–	–	–	–	–	–
S=C(NCCCNCCCNCCCNC(=S)NCCC(c1ccccc1)c1ccccc1)NCCC(c1ccccc1)c1ccccc1	1430 nM	1640 nM	–	–	–	–	–	–	–	–

Compound	IC50 (Plasmodium falciparum [1])	IC50 (Plasmodium falciparum [2])	Activity (Plasmodium falciparum [3])	GI50 (HepG2)	DNA replication inhibition (active/inactive) (Plasmodium falciparum [4])	IC50 (Plasmodium falciparum [6])	Activity (Plasmodium falciparum [7])	Activity (Plasmodium falciparum [9])	Activity (Plasmodium falciparum [10])	other results
Cl.Cl.S=C(NCCCNCCCCCCCNCCCNC(=S)NCC(c1ccccc1)c1ccccc1)NCC(c1ccccc1)c1ccccc1	405 nM	–	Active	24.7 µM	Active	183 nM	Active	Active	Active	Activity (Plasmodium falciparum [11]): 20%; Activity (Plasmodium falciparum [12]): 78%; Activity (Plasmodium falciparum [13]): 2%; Activity (Plasmodium falciparum [14]): Active
S=C(NCCCNCCCNCCCNC(=S)NC(c1ccccc1)c1ccccc1)NC(c1ccccc1)c1ccccc1	1080 nM	766 nM	–	–	–	–	–	–	–	–
Cl.Cl.S=C(NCCCNCCCCCCCNCCCNC(=S)NCCC(c1ccccc1)c1ccccc1)NCCC(c1ccccc1)c1ccccc1	253 nM	256 nM	Active	24.5 µM	Active	147 nM	Active	Active	Active	Ratio IC50 (Plasmodium falciparum [5]): 0.58; Selectivity Index [8]: 97
Cl.Cl.S=C(NCCCNCCCCCCNCCCNC(=S)NCc1ccccc1)NCc1ccccc1	106 nM	–	Active	> 200 µM	Active	198 nM	Active	Active	Active	Ratio IC50 (Plasmodium falciparum [5]): 1.9; Selectivity Index [8]: >1500
CCCNC(=S)NCCCNCCCCCCNCCCNC(=S)NCCC	425 nM	–	–	–	–	–	–	–	–	–
N=C(NCCCNCCCCCCCNCCCNC(=N)NC(=N)NCCC(c1ccccc1)c1ccccc1)NC(=N)NCCC(c1ccccc1)c1ccccc1	298 nM	224 nM	–	–	–	–	–	–	–	IC50 (Trypanosoma brucei): 90 nM
S=C(NCCCNCCCCCCCNCCCNC(=S)NC(c1ccccc1)c1ccccc1)NC(c1ccccc1)c1ccccc1	641 nM	138 nM	–	–	–	–	–	–	–	–
S=C(NCCCNCCCNCCCNC(=S)NCC(c1ccccc1)c1ccccc1)NCC(c1ccccc1)c1ccccc1	1320 nM	715 nM	–	–	–	–	–	–	–	–
O=C(NCCCNCCCCNCCCNC(=O)NCCC(c1ccccc1)c1ccccc1)NCCC(c1ccccc1)c1ccccc1	657 nM	517 nM	–	–	–	–	–	–	–	–
Cl.Cl.S=C(NCCCNCCCCNCCCNC(=S)NCc1ccccc1)NCc1ccccc1	355 nM	–	inactive	> 200 µM	inactive	66 nM	inactive	inactive	inactive	Ratio IC50 (Plasmodium falciparum [5]): 0.19; Activity (Plasmodium falciparum [15]): Active; Selectivity Index [8]: >500
O=C(NCCCNCCCCNCCCNC(=O)NC(c1ccccc1)c1ccccc1)NC(c1ccccc1)c1ccccc1	691 nM	–	–	–	–	–	–	–	–	–
S=C(NCCCNCCCCCCNCCCNC(=S)Nc1ccccc1)Nc1ccccc1	846 nM	–	–	–	–	–	–	–	–	–
Cl.Cl.O=C(NCCCNCCCCCCNCCCNC(=O)Nc1ccccc1)Nc1ccccc1	88 nM	–	Active	619 µM	Active	26 nM	Active	Active	Active	Ratio IC50 (Plasmodium falciparum [5]): 0.3; Selectivity Index [8]: 7038
CC(=N)NCCCNCCCCNCCCNC(C)=N	80000 nM	14200 nM	–	–	–	–	–	–	–	–
O=C(NCCCNCCCCNCCCNC(=O)NCc1ccccc1)NCc1ccccc1	3480 nM	> 1000 nM	–	–	–	–	–	–	–	–
O=C(NCCCNCCCCNCCCNC(=O)NCC(c1ccccc1)c1ccccc1)NCC(c1ccccc1)c1ccccc1	408 nM	–	–	–	–	–	–	–	–	–
